# Data published in ChEMBL document CHEMBL3414450, “Synthetic phenylethanoid glycoside derivatives as potent neuroprotective agents” (Eur J Med Chem, 2015).
# The source made the active and inactive calls. The calls are words filed in the database; no cut-off is given here.
# Key:
# [1] = tested on: PC-12; test: Neuroprotective activity in rat PC12 cells assessed as decrease in 6-OHDA-induced cell death at 6.25 to 100 uM incubated for 6 hrs prior to 6-OHDA challenge measured after 24 hrs by MTT assay; assay type: functional, cell-based
# Method in brief: (§1)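 PC12 cells seeded at 1×10^5/well for 24 h, pretreated 6 h with compound (6.25–100 μM; DMSO stock diluted in PBS), then exposed to 100 μM 6-OHDA for 24 h at 37 °C. Viability read by MTT (5 mg/mL, 4 h), DMSO, absorbance 570 nm. Expressed as % of the PBS-treated control, mean ± SD, n = 3.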
# [2] = tested on: PC-12; test: Neuroprotective activity in rat PC12 cells assessed as decrease in H2O2-induced cell death at 100 uM incubated for 6 hrs prior to H2O2 challenge measured after 1 hr by MTT assay; assay type: functional, cell-based
# Method in brief: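 PC12 cells seeded at 1×10^5/well for 24 h. Pretreated 6 h with compound (100 μM; DMSO stock diluted in PBS), then challenged with 300 μM H2O2 for 1 h at 37 °C. MTT at 5 mg/mL for 4 h, DMSO solubilisation, A570. Survival is given as % of the PBS-treated control, mean ± SD, n = 3. Vitamin C was the positive control.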
# [3] = tested on: PC-12; test: Neuroprotective activity in rat PC12 cells assessed as decrease in 6-OHDA-induced early and late apoptosis at 6.25 to 25 uM incubated for 6 hrs prior to 6-OHDA challenge measured after 24 hrs by annexin V/propidium iodide staining-based fluorescence microscopic analysis; assay type: functional, cell-based
# Method in brief: (§2)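 PC12 cells on coverslips (1×10^5/well) pretreated 6 h with compound, then given 100 μM 6-OHDA for 24 h at 37 °C. After two PBS washes, stained with Annexin V-FITC/PI, each diluted 1:100 in binding buffer and mixed 1:1. Imaged by fluorescence microscopy (ex 488; em 515–545 and 575–635 nm). Apoptotic and necrotic cells counted in five fields, three separate groups. Edaravone was the positive control.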
# [4] = tested on: PC-12; test: Neuroprotective activity in rat PC12 cells assessed as decrease in 6-OHDA-induced intracellular ROS level incubated for 6 hrs prior to 6-OHDA challenge measured after 24 hrs by DCFH-DA dye-based spectrofluor analysis; assay type: functional, cell-based
# Method in brief: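 PC12 cells (1×10^5/well) pretreated 6 h with compound at several concentrations one day after seeding, then given 100 μM 6-OHDA for 24 h at 37 °C. Loaded with DCFH-DA (1:1000 in DMEM) for 30 min at 37 °C, 5% CO2, then washed three times with PBS. DCF fluorescence read at 488/525 nm in five fields per well. Untreated cells are set to 100%, mean ± SD, n = 3. Edaravone was the positive control.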
# [5] = tested on: PC-12; test: Neuroprotective activity in rat PC12 cells assessed as decrease in 6-OHDA-induced cell death incubated for 6 hrs prior to 6-OHDA challenge measured after 24 hrs by MTT assay; assay type: functional, cell-based; method in brief: as §1
# [6] = Cytotoxicity against rat PC12 cells assessed as cell viability at 100 uM incubated for 6 hrs prior to PBS treatment measured after 1 hr by MTT assay; assay type: cell-based; details: pc-12, 1 h
# [7] = tested on: PC-12; test: Neuroprotective activity in rat PC12 cells assessed as decrease in 6-OHDA-induced early and late apoptosis at 1.56 to 6.25 uM incubated for 6 hrs prior to 6-OHDA challenge measured after 24 hrs by annexin V/propidium iodide staining-based fluorescence microscopic analysis; assay type: functional, cell-based; method in brief: as §2
# [8] = tested on: PC-12; test: Neuroprotective activity in rat PC12 cells assessed as decrease in 6-OHDA-induced early and late apoptosis at 6.25 to 50 uM incubated for 6 hrs prior to 6-OHDA challenge measured after 24 hrs by annexin V/propidium iodide staining-based fluorescence microscopic analysis; assay type: functional, cell-based; method in brief: as §2
# [9] = tested on: PC-12; test: Neuroprotective activity in rat PC12 cells assessed as decrease in 6-OHDA-induced apoptosis at 200 uM incubated for 6 hrs prior to 6-OHDA challenge measured after 24 hrs by annexin V/propidium iodide staining-based fluorescence microscopic analysis; assay type: functional, cell-based; method in brief: as §2
Compound,Activity [1],Activity [2],Activity [4],Activity [5],Activity [6],further results
OC[C@H]1O[C@@H](OCCc2ccc(O)c(O)c2)[C@H](O)[C@@H](O)[C@@H]1O,Active,Active,–,–,–,–
COC(=O)[C@]1(OC)C[C@H](O)[C@@H](NC(=O)/C=C/c2ccc(O)c(O)c2)[C@H]([C@H](O)[C@H](O)CO)O1,–,Active,Dose-dependent effect,Dose-dependent effect,Non-toxic,Activity [3]: Active
O=C(/C=C/c1ccc(O)c(O)c1)OCCc1ccc(O)c(O)c1,–,Active,Dose-dependent effect,Dose-dependent effect,Non-toxic,Activity [7]: Active
O=C(/C=C/c1ccc(F)c(F)c1)O[C@H]1[C@H](O)[C@@H](O)[C@H](OCCc2ccc(O)c(O)c2)O[C@@H]1CO,Active,Active,–,–,–,–
O=C(/C=C/c1ccc(O)c(O)c1)O[C@H]1[C@H](O)[C@@H](O)[C@H](OCCc2ccc(O)c(O)c2)O[C@@H]1CO,Active,Active,–,–,–,–
COc1ccc(/C=C/C(=O)O[C@H]2[C@H](O)[C@@H](O)[C@H](OCCc3ccc(O)c(O)c3)O[C@@H]2CO)cc1OC,–,inactive,–,–,–,–
O=C(Cc1ccc(O)c(O)c1)O[C@H]1[C@H](O)[C@@H](O)[C@H](OCCc2ccc(O)c(O)c2)O[C@@H]1CO,–,Active,Dose-dependent effect,Dose-dependent effect,Non-toxic,Activity [8]: Active
CC1=NN(c2ccccc2)C(=O)C1,–,–,–,–,–,Activity [9]: inactive
O=C(/C=C/c1ccc(Cl)cc1)O[C@H]1[C@H](O)[C@@H](O)[C@H](OCCc2ccc(O)c(O)c2)O[C@@H]1CO,Active,Active,–,–,–,–
